Screening results from PubChem.
Many of the other results were omitted from the sample, so hits are more common in it than they were.
Lmaj promast: inhibitors of Leishmania major promastigote growth; inhibition, % at 10 µM; AID 1063; Leishmania major promastigotes, resazurin fluorescence viability; 200,000 tested, 9% active; in the data active means inhibition above about 50%;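 further: promastigotes grown with compound for 44 hours at 28 °C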
HSF1 activator: increases HSF-1 driven luciferase reporter signal. NIH3T3-HGL HSF-1 luciferase reporter, MG132, 8 h; 100% = twice DMSO control signal. activation, % at 9 µM. 300,000 tested, 1.7% active. AID 504408;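 active means mean replicate activation of at least 50% with a set share of replicates each reaching 50%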
T cruzi repl: blocks replication of Trypanosoma cruzi; T. cruzi beta-gal in NIH3T3, luminescence, 90 h; inhibition, % (concentration not given with the values); 300,000 tested, 1.4% active;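 active means mean inhibition across valid replicates above about 55%, limit read from the data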;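 further: signal also drops with host cell toxicity which is not excluded here; higher percent means less beta-gal luminescence so fewer parasites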
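System: mouse NIH/3T3 fibroblasts infected with β-gal-expressing T. cruzi Tulahuen C4 / Input: NIH/3T3 cells, 5,000 per well / Buffer or medium: Low-serum DMEM with 2% FBS / Probe or stimulus: 5000 reporter trypomastigotes per well / Schedule: ≥90 h infection period, 3 h prior cell attachment / Measured by: GalScreen luminescence, 60 min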
HSF1 inh: HSF1 inhibition; 300,000 tested, 0.77% active; NIH3T3-HGL HSE-luciferase, MG132-induced, luminescence 8 h; active compounds read low; activity change, negative = inhibition, % at 7.5 µM (by protocol); AID 2098;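 active means more than half of replicate wells show activity change below -50%, luminescence cut by over half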;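 further: luciferase reports HSF-1 transcriptional activity via heat shock element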
Hsp70 act: Hsp70 transcriptional activation, primary screen | 200,000 tested, 0.04% active | activation, % at 10 µM | HeLa Hsp70 promoter luciferase reporter, luminescence; scaled: vehicle 0, proteasome-inhibitor control 100%;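 active means activation above the mean across all tested compounds plus 3 SD, cutoff set per campaign, cut at about 5.5% in these data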
A number is an active result.

How did CN(C)c1ccc(CNC23CC4CC(CC(C4)C2)C3)cc1 do in these assays?
Lmaj promast: 87; Hsp70 act: inactive

How did COCc1cc(=O)[nH]c(SCCS(=O)(=O)c2ccc(C)cc2)n1 do in these assays?
HSF1 activator: inactive; T cruzi repl: inactive; HSF1 inh: inactive

What do the screens show for `O=c1ccc(NS(=O)(=O)c2ccccc2)cn1Cc1ccc(Cl)c(Cl)c1`?
Lmaj promast: inactive; HSF1 activator: inactive; T cruzi repl: inactive; HSF1 inh: inactive; Hsp70 act: inactive

How did CCOC(=O)C(C)(C)N(Cc1ccc(C)cc1)S(=O)(=O)c1ccc(Cl)c([N+](=O)[O-])c1 do in these assays?
Lmaj promast: 100; HSF1 activator: inconclusive; T cruzi repl: inactive; HSF1 inh: inactive; Hsp70 act: inactive

How did O=C(NN=C(Cc1ccccc1)Cc1ccccc1)c1ccc(F)cc1 do in these assays?
Lmaj promast: inactive; HSF1 activator: inactive; T cruzi repl: inactive; HSF1 inh: inactive; Hsp70 act: inactive

How did CCCC(=Nc1ccccc1OC)C1=C(O)CC(c2ccccc2)CC1=O (configuration not stated) do in these assays?
Lmaj promast: 99.3; HSF1 activator: inactive; T cruzi repl: inactive; HSF1 inh: inactive; Hsp70 act: inactive

How did O=c1c2ccccc2nc2n1C(CSc1ccccc1)CS2 (configuration not stated) do in these assays?
Lmaj promast: inactive; HSF1 activator: inactive; T cruzi repl: inactive; HSF1 inh: inactive; Hsp70 act: inactive

Results for S=C(NCCc1ccccc1)N1CCn2cccc2C1c1cccnc1 (configuration not stated) ?
Lmaj promast: 95; HSF1 activator: inactive; T cruzi repl: 68; HSF1 inh: inactive; Hsp70 act: inactive

Results for Cc1ccccc1-c1nc(CN2CCC(C(=O)NC3CCN(Cc4ccccc4)CC3)CC2)c(C)o1 ?
Lmaj promast: 99.7; HSF1 activator: inactive; T cruzi repl: inactive; HSF1 inh: inactive; Hsp70 act: inactive

What do the screens show for `O=C(Nc1ccc(S(=O)(=O)N2CCOCC2)cc1)c1ccc(Cl)cc1Cl`?
HSF1 activator: inactive; T cruzi repl: inactive; HSF1 inh: -66.5

How did O=C(CCc1ccccc1)NC(c1cccs1)c1cc(Cl)c2cccnc2c1O (configuration not stated) do in these assays?
Lmaj promast: 98.8; HSF1 activator: inactive; T cruzi repl: 66.2; HSF1 inh: inactive; Hsp70 act: inactive

Results for CCc1cc(=O)oc2c(C)c(OC(C)C(=O)NCCCn3ccnc3)ccc12 (configuration not stated) ?
HSF1 activator: inactive; T cruzi repl: inactive; HSF1 inh: inactive

How did CCOc1cc(C(=O)N2CCC(CC3CC(c4cccc(Br)c4)=NO3)(C(=O)NCC3CCCCC3)CC2)cc(OCC)c1OCC (configuration not stated) do in these assays?
HSF1 activator: inactive; T cruzi repl: inactive; HSF1 inh: inactive

How did Cc1ccc(OCc2n[nH]c(=S)n2-c2ccc(Br)cc2)cc1 do in these assays?
HSF1 activator: inactive; T cruzi repl: inactive; HSF1 inh: inactive

Results for COc1ccc(NC(=O)c2ccc(NCCCN3CCOCC3)c([N+](=O)[O-])c2)cc1 ?
Lmaj promast: 55; HSF1 activator: inactive; T cruzi repl: inactive; HSF1 inh: inactive; Hsp70 act: inactive

How did COc1ccc(OC(=O)COc2cccc(C)c2)cc1 do in these assays?
HSF1 activator: inactive; T cruzi repl: inactive; HSF1 inh: inactive

What do the screens show for `Cc1ccc2c(c1)cc(CN(Cc1ccc3c(c1)OCO3)S(=O)(=O)c1ccccc1)c1nnnn12`?
Lmaj promast: 99.0; HSF1 activator: inactive; T cruzi repl: inactive; HSF1 inh: inactive; Hsp70 act: inactive

Results for O=C(COc1ccc(Cl)cc1)NNC(=O)c1cccnc1 ?
Lmaj promast: inactive; HSF1 activator: inactive; T cruzi repl: inactive; HSF1 inh: inactive; Hsp70 act: inactive

What do the screens show for `Cc1cccc(C)c1NC(=O)CCCSc1nnc(-c2ccc(Cl)cc2)n1-c1ccccc1`?
Lmaj promast: 56.5; HSF1 activator: inactive; T cruzi repl: inactive; HSF1 inh: inactive; Hsp70 act: inactive

What do the screens show for `Cc1nnc(SCC(=O)NC2CCCc3c2cnn3-c2ccccc2F)o1` (configuration not stated)?
HSF1 activator: inactive; T cruzi repl: inactive; HSF1 inh: inactive

Results for Cc1ccccc1C(=O)Nc1nnc(CC(=O)N/N=C/c2ccco2)s1 ?
HSF1 activator: inactive; T cruzi repl: inactive; HSF1 inh: -79.5
